Screens as filed in PubChem BioAssay.
The list is not random: actives were taken first. Their share in the collection is about 3%.
Insulin prom inh: inhibitors of insulin promoter-driven GFP, primary screen, imaging, TRM-6 cells (human fetal islet line), eGFP reporter, cell count. inhibition, % at 2 µM. 0.9% of 130,000 active. AID 1273, 2008. reporter expression induced with tamoxifen;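 active = inhibition above the mean plus 3 SD, with well images judged a real hit on visual review, cut at about 60% in these data, passing the limit was not always enough; inconclusive = inhibition over the cutoff but images rejected on review; inactive = inhibition not above the cutoff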
Yeast life ext: compounds extending yeast replicative lifespan, primary screen, S. cerevisiae, OD615 | S. cerevisiae growth with nicotinamide; deaD strain in restrictive glucose medium | inhibition of the nicotinamide effect, % at 10 µM | 0.68% of 130,000 active;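 active = inhibition above a set limit, placed 3 SD over the median of all compounds, cut at about 26% in these data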
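Test system: DeaD-strain S. cerevisiae / Buffer or medium: restrictive glucose medium / Also added: nicotinamide 1.5 mM / Doses: one concentration, 10 µM, DMSO 0.25% / Schedule: 48 h at 30 °C / Signal: OD615 measurement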
RAM inhibit: inhibitors of the yeast RAM network, primary screen, dse1pr::URA3 reporter, 5-FOA selection; S. cerevisiae dse1pr::URA3 reporter, 5-FOA growth OD615, 2 d; analog-sensitive cbk1-as2 kinase mutant strain; inhibition, % at 50 µM; 1.8% of 190,000 active;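 active = inhibition above a set limit, 3 SD over mean compound inhibition, cut at about 8.4% in these data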;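 note: inhibition rescues growth on 5-FOA so higher OD means more RAM inhibition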
Insulin prom up: insulin promoter activators in MIN6 cells, imaging, high-content screening, mouse beta cells | MIN6 insulin promoter-GFP reporter; active compounds read high | 0.3% of 190,000 active | z-score at 5 µM | AID 1625, 2009;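 active = z-score above 3 at 5 µM with at least 500 cells counted in the well; inconclusive = wells under 500 cells, flagged as cytotoxic or low count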
Yeast growth inh: growth inhibitors of yeast BB579 in restrictive medium, primary screen, yeast lifespan-shortening project, S. cerevisiae; OD615, 48 h; 0.51% of 140,000 active; inhibition, % at 10 µM;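 active = inhibition above a set limit, 3 SD over the mean compound inhibition, cut at about 44% in these data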
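System: DeaD yeast strain BB579; buffer or medium: CSMM-D dextrose restrictive medium; technique: OD at 615 nm; schedule: 4 h cell preincubation, 48 h compound exposure, 30 °C humidified; doses: single 10 µM dose; controls: amphotericin B 10 µg/mL, positive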
Each line names hits and unclear results; the compound was inactive in the other large screens.

O=S(=O)(NCC1CCCO1)c1ccc(Cl)nc1 (stereo not given)	none (no result: Insulin prom inh, Yeast life ext, RAM inhibit, Yeast growth inh)
O=C(c1ccc(N2CCCCC2)c([N+](=O)[O-])c1)N1CCOCC1	none
CC(C)c1cc(C(N)=O)c(NC(=O)C2CCC2)s1	Insulin prom inh 81 (no result: Insulin prom up)
COc1ccccc1NC(=O)NCc1nc(-c2ccc(C(F)(F)F)cc2)no1	none (no result: Insulin prom inh, Yeast life ext, RAM inhibit, Yeast growth inh)
CN=c1scc(-c2ccccc2F)n1/N=C(\C)c1cccnc1	none (no result: Insulin prom inh, Yeast life ext, Yeast growth inh)
Cc1ccc(S(=O)(=O)N2CCC(C(=O)NCCc3ccc(S(N)(=O)=O)cc3)CC2)cc1	RAM inhibit 8.9
COc1ccc(CCNC(=O)CSc2ccccn2)cc1	none (no result: Yeast life ext, Yeast growth inh)
COC(=O)c1ccc(CSc2nc3ccccc3o2)cc1	Insulin prom inh 81.2, RAM inhibit 8.8
COc1ccc(/C=C/S(=O)(=O)NCc2ccccc2)cc1OC	none (no result: Yeast life ext, Yeast growth inh)
CC(=O)N(C)c1ccc(NS(=O)(=O)c2cc(Cl)ccc2Cl)cc1	none (no result: Yeast life ext, Insulin prom up, Yeast growth inh)
CC(C)NC1CS(=O)(=O)CC1O (stereo not given)	Yeast life ext 58.0
CC(C)C(C(=O)Nc1ccc(N2CCOCC2)cc1)N1C(=O)c2ccccc2C1=O (stereo not given)	RAM inhibit 9.3 (no result: Insulin prom inh)
CCOC(=O)c1ccc(NC(=O)C(C)NS(=O)(=O)c2ccc(OC)cc2)cc1 (stereo not given)	none
O=C(O)c1ccc(NC(=S)Nc2ccccc2)cc1	Yeast life ext 37.2
COc1ccc(NC(=O)CC(c2ccc(F)cc2)c2ccc(OC(C)C)cc2)cc1 (stereo not given)	RAM inhibit 9.3
Cc1ccc(S(=O)(=O)N(CC(=O)Nc2ccccc2C(=O)O)c2ccccc2C)cc1	RAM inhibit 8.7 (no result: Yeast life ext, Insulin prom up, Yeast growth inh)
COc1ccc(C=C(c2nc3ccccc3s2)c2nc3ccccc3s2)cc1O	RAM inhibit 9.2
Cc1c2c(n3c(nc4ccccc43)c1C#N)N(Cc1cccnc1)CC2	none (no result: Yeast life ext, RAM inhibit, Insulin prom up, Yeast growth inh)
Cc1cc(C)cc(NS(=O)(=O)c2cnc(Cl)c(Cl)c2)c1	Yeast growth inh 76.2
Cc1c([N+](=O)[O-])cc(C(=O)Oc2cccc(C(=S)N3CCOCC3)c2)cc1[N+](=O)[O-]	none (no result: Yeast life ext, Yeast growth inh)
CCCn1nnc(NC(=O)C(C)C)n1	none (no result: Insulin prom inh, Yeast life ext, RAM inhibit, Yeast growth inh)
O=C(NCc1ccccc1Cl)C(=O)NCC(c1ccco1)N1CCOCC1 (stereo not given)	Insulin prom inh 77.8 (no result: Yeast life ext, Yeast growth inh)
Cc1nn(C)c(C)c1CNC(=O)/C=C/c1ccccc1F	Insulin prom inh 71.4
COc1ccc(C(=O)OCC(=O)Nc2cc(C)c(C)cc2[N+](=O)[O-])cc1	none
Oc1ccc(-c2csc(-c3ccccc3)n2)cc1O	Yeast growth inh 82.6
CCN1/C(=C(\O)c2ccccc2)C(=O)c2ccccc2S1(=O)=O	Yeast growth inh 100.0 (no result: Insulin prom inh)
Cc1c(Cl)cccc1NC(=O)CCC(=O)NNC(=O)c1ccccc1	none
C=CCn1c(=NC(=O)c2sc3ccccc3c2Cl)sc2cc(S(N)(=O)=O)ccc21	none
Fc1cccc(CO/N=C/c2c(-c3ccccc3)nc3ccc(Cl)cn23)c1	RAM inhibit 9.1 (no result: Insulin prom inh)
O=C1CNC(=S)N1CCc1ccc(O)c(O)c1	none (no result: Insulin prom inh, Yeast life ext, RAM inhibit, Yeast growth inh)
C[C@@H](C(=O)NCc1ccccc1)[C@H]1C[C@]1(C)[C@H](NC(=O)OCc1ccccc1)c1ccccc1	RAM inhibit 9.5
COc1ccccc1NS(=O)(=O)c1ccc(NC(=O)c2ccncc2)cc1	none (no result: Insulin prom inh, Yeast life ext, Yeast growth inh)
Cc1ccc(S(=O)(=O)CCSc2nc(C)cc(C(F)(F)F)c2C#N)cc1	RAM inhibit 10.2 (no result: Yeast life ext, Insulin prom up)
CCOc1ccc(N/N=C(/C#N)C(N)=O)cc1	Yeast growth inh 96.8
CCCCc1ccc(/C=C2\C(=O)ON=C2c2ccccc2)s1	RAM inhibit 8.8 (no result: Insulin prom inh, Insulin prom up)
c1ccc(Nc2nc3ccccc3o2)cc1	Insulin prom inh 67.9 (no result: Insulin prom up)
O=S(=O)(NC1CCCC1)c1ccc(S(=O)(=O)N(Cc2cccs2)CC2CCCO2)cc1 (stereo not given)	RAM inhibit 9.6 (no result: Insulin prom inh)
O=S(=O)(Nc1ccc(Cc2ccncc2)cc1)c1cccs1	none
Cc1noc(C)c1C(=O)OCC(=O)Nc1cc(Cl)ccc1Oc1ccccc1	RAM inhibit 11.4 (no result: Insulin prom up)
COc1ccccc1/C=C(\NC(=O)c1ccc(OC)c(OC)c1)C(=O)Nc1ccc([N+](=O)[O-])cc1	RAM inhibit 8.5 (no result: Insulin prom up)
C/C(=N\OC(=O)NC1CCCCC1)c1sc(-c2ccccc2)nc1C	RAM inhibit 10 (no result: Insulin prom inh)
COc1ccc(C)cc1NC(=O)Cn1cnc2sc(C)c(S(=O)(=O)N3CCOCC3)c2c1=O	none
CCCOc1ccc(-c2nn(-c3ccccc3)cc2/C=C2\SC(N)=NC2=O)cc1	RAM inhibit 8.8
CCOc1ccccc1C(=O)N[C@H](C(=O)OCc1cc(=O)oc2cc(C)ccc12)C(C)C	RAM inhibit 9.7
Fc1ccc2[nH]c3c(c2c1)CN(C(=S)NCc1ccccc1)CC3	none (no result: Insulin prom inh, Yeast life ext, RAM inhibit, Yeast growth inh)
COc1ccc(Nc2cnn(-c3nc4ccccc4s3)c(=O)c2Cl)cc1	Yeast growth inh 77.7
COCC(C)NC(=O)Cc1ccc(F)cc1 (stereo not given)	Insulin prom inh inconclusive
S=c1nc(-c2csc3c2CCCC3)[nH][nH]1	none (no result: Yeast life ext, Insulin prom up, Yeast growth inh)
CCc1ccc(OCC(=O)NC(=S)Nc2ccc(C(=O)O)cc2)cc1	none (no result: Insulin prom inh, Yeast life ext, RAM inhibit, Yeast growth inh)
CCCNC(=O)Cn1c(=O)/c(=C\c2ccc(-c3ccc([N+](=O)[O-])cc3)o2)s/c1=C\C(=O)C(C)(C)C	RAM inhibit 9.7 (no result: Insulin prom up)
COc1ccc(OC)c(C(=O)c2ccccc2)c1	Insulin prom inh 81 (no result: Yeast life ext, Insulin prom up)
COCC(C)N1CC(O)=C(c2nc(-c3ccc(Cl)cc3)cs2)C1=N (stereo not given)	none (no result: Insulin prom inh, Yeast life ext, Yeast growth inh)
CCS(=O)(=O)CCSc1nc(C)cc(C)n1	none (no result: Insulin prom inh)
CCOc1ccc(N/C(SC)=C(/C#N)C(N)=O)cc1	none
Cc1nn(-c2ccccc2)c2c1C(c1ccc(O)c(O)c1)N1C(=N2)C(Nc2ccccc2)=Nc2ccccc21 (stereo not given)	none
Cc1ccnc(N=Cc2c(O)ccc3oc4c(c23)CCCC4)c1	Yeast life ext 45.1
COc1ccc(CCNC(=O)CSc2ncn[nH]2)cc1	Insulin prom inh 86
COCCNC(=O)c1cn(C)c2ccccc2c1=O	none (no result: Yeast life ext, Yeast growth inh)
COC(=O)c1cc(-c2ccc(Cl)cc2)n[nH]1	none (no result: Insulin prom inh, Yeast life ext, Yeast growth inh)
O=C(NCCc1c[nH]c2ccccc12)/C(=C\c1cccnc1)NC(=O)c1ccccc1F	none (no result: Insulin prom inh, Yeast life ext, RAM inhibit, Yeast growth inh)
CC(=O)Nc1ccc(C(=O)CSc2nnc(-c3ccc(O)cc3)n2CC2CCCO2)cc1 (stereo not given)	Yeast life ext 64
CCn1cc(Cl)c(C(=O)N2N=C(c3ccc4ccccc4c3)CC2c2ccccc2O)n1 (stereo not given)	Insulin prom inh 66.7
Cc1ccc(-n2nnnc2SCCNS(=O)(=O)c2ccccc2)cc1C	RAM inhibit 9.9 (no result: Insulin prom inh, Insulin prom up)
